# Data published in ChEMBL document CHEMBL1157729, “Structure-activity relationship and mechanism of action studies of manzamine analogues for the control of neuroinflammation and cerebral infections” (J Med Chem, 2010).
# How the values were obtained:
# HeLa [1] = assay: Cell cycle arrest in human HeLa cells assessed as decrease in G2/M phase accumulation at 3 uM after 24 hrs by FACS analysis; format: functional; set-up: scale not given: the % may be the effect or the level left
# HeLa [2] = assay: Cell cycle arrest in human HeLa cells assessed as decrease in G2/M phase accumulation at 10 uM after 24 hrs by FACS analysis; format: functional; set-up: scale not given: the % may be the effect or the level left
# [3] = Selectivity index, ratio of IC50 for african green monkey (Cercopithecus aethiops) Vero cells to IC50 for chloroquine-sensitive Plasmodium falciparum; format: toxicity, cell-based
# Plasmodium berghei [4] = assay: Antiplasmodial activity against Plasmodium berghei NK65 infected in Swiss Webster mice (Mus musculus) assessed as average parasitaemia at 1.1 mg/kg, perorally administered 1 day after infection for 3 days measured after 10 days post infection; format: functional; details: route oral
# Plasmodium berghei [5] = assay: Antiplasmodial activity against Plasmodium berghei NK65 infected in Swiss Webster mice (Mus musculus) assessed as parasitaemia cure at 10 mg/kg, perorally administered 1 day after infection for 3 days measured after 28 days post infection; format: functional; details: route oral
# Summary of the method: (§1)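 Male Swiss Webster mice (18-20 g), at least 5 per group, inoculated i.p. with 2×10^7 P. berghei NK-65-parasitized red cells from a donor mouse. Oral dosing (100 μl, in SSV or 0.01 M HCl dilutions) from day one post-infection on a 3-day schedule (modified Peters test). Giemsa-stained tail-blood smears read from day 5 to day 28. Cure means no parasitemia through day 28.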
# Plasmodium berghei [6] = assay: Antiplasmodial activity against Plasmodium berghei NK65 infected in Swiss Webster mice (Mus musculus) assessed as average parasitaemia at 200 mg/kg, perorally administered 1 day after infection measured after 5 days post infection; format: functional; details: Plasmodium berghei, NK65, route oral
# Summary of the method: (§2)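 Male Swiss Webster mice (18-20 g), at least 5 per group, were inoculated ip with 2×10^7 P. berghei NK-65-parasitized red cells from a donor mouse and given a single oral dose (100 μl). Stock was made in SSV or 0.1 M HCl and diluted in SSV or 0.01 M HCl. Parasitemia was read from Giemsa-stained tail blood smears from day 5 to day 28. Cure meant no parasitemia through day 28.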
# Plasmodium berghei [7] = assay: Antiplasmodial activity against Plasmodium berghei NK65 infected in Swiss Webster mice (Mus musculus) assessed as average parasitaemia at 50 mg/kg, perorally administered 1 day after infection measured after 14 days post infection; format: functional; details: route oral
# Summary of the method: (§3)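 Male Swiss Webster mice (18-20 g, ≥5/group) inoculated i.p. with 2×10^7 P. berghei NK-65 parasitized RBC, given a single oral dose (100 μl, SSV or dilute HCl vehicle); parasitemia by Giemsa-stained tail blood smears days 5–28; activity as % decrease versus untreated controls on day 5.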
# Plasmodium berghei [8] = assay: Antiplasmodial activity against Plasmodium berghei NK65 infected in Swiss Webster mice (Mus musculus) assessed as inhibition of parasitaemia at 100 mg/kg, perorally administered 1 day after infection measured after 5 days post infection; format: functional; details: route oral; summary of the method: as §3
# Plasmodium berghei [9] = assay: Antiplasmodial activity against Plasmodium berghei NK65 infected in Swiss Webster mice (Mus musculus) assessed as survivability at 10 mg/kg, perorally administered 1 day after infection for 3 days measured after 28 days post infection; format: functional; details: route oral
# Plasmodium berghei [10] = assay: Antiplasmodial activity against Plasmodium berghei NK65 infected in Swiss Webster mice (Mus musculus) assessed as average parasitaemia at 5 mg/kg, perorally administered 1 day after infection for 3 days measured after 7 days post infection; format: functional; details: route oral
# Mus musculus [11] = assay: Toxicity in Plasmodium berghei NK65 infected Swiss Webster mice (Mus musculus) assessed as weight loss at 300 mg/kg, perorally; format: organism-based; set-up: dose 300 mg/kg, route oral; details: in vivo, po
# Summary of the method: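 P. berghei NK-65 infection in male Swiss Webster mice (18-20 g; 2×10^7 parasitized erythrocytes i.p.; ≥5 per group). A single oral dose of 100 μl, diluted in SSV or 0.01 M HCl, then observation for toxicity signs and body weight. Parasitemia read from Giemsa-stained tail smears from day 5 through day 28. Mice free of parasitemia through day 28 counted as cured.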
# Plasmodium berghei [12] = assay: Antiplasmodial activity against Plasmodium berghei NK65 infected in Swiss Webster mice (Mus musculus) assessed as survivability at 3.3 mg/kg, perorally administered 1 day after infection for 3 days measured after 28 days post infection; format: functional; details: route oral; summary of the method: as §1
# Plasmodium berghei [13] = assay: Antiplasmodial activity against Plasmodium berghei NK65 infected in Swiss Webster mice (Mus musculus) at 10 mg/kg, po; format: functional
# Mus musculus [14] = species on record: Mus musculus; assay: Toxicity in Plasmodium berghei NK65 infected Swiss Webster mice (Mus musculus) assessed as weight loss after 5 days post infection; format: organism-based; details: in vivo, 120 h
# Plasmodium berghei [15] = assay: Antiplasmodial activity against Plasmodium berghei NK65 infected in Swiss Webster mice (Mus musculus) assessed as average parasitaemia at 50 mg/kg, perorally administered 1 day after infection measured after 21 days post infection; format: functional; details: route oral; summary of the method: as §3
# Plasmodium berghei [16] = assay: Antiplasmodial activity against Plasmodium berghei infected in mice (Mus musculus) at 5 mg/kg, perorally administered 1 day post infection for 3 days; format: functional; details: route oral
# Plasmodium berghei [17] = assay: Antiplasmodial activity against Plasmodium berghei NK65 infected in Swiss Webster mice (Mus musculus) assessed as average parasitaemia at 200 mg/kg, perorally administered 1 day after infection measured after 10 days post infection; format: functional; details: Plasmodium berghei, NK65, route oral; summary of the method: as §3
# Vero = assay: Cytotoxicity against african green monkey Vero cells after 48 hrs by neutral red assay; format: cell-based; details: chlorocebus sabaeus
# Summary of the method: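 Vero cells seeded at 25,000/well and grown 24 h, then exposed to serially diluted samples for 48 h. Viable cells measured by neutral red assay, with doxorubicin as positive control. IC50 taken from dose-response curves.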
# Plasmodium berghei [18] = assay: Antiplasmodial activity in Plasmodium berghei NK65 infected in Swiss Webster mice (Mus musculus) assessed as survivability at 1.1 mg/kg, perorally administered 1 day after infection for 3 days measured after 28 days post infection; format: functional; details: route oral; summary of the method: as §1
# Plasmodium berghei [19] = assay: Antiplasmodial activity against Plasmodium berghei NK65 infected in Swiss Webster mice (Mus musculus) assessed as parasitaemia cure at 200 mg/kg, perorally administered 1 day after infection measured after 28 days post infection; format: functional; details: Plasmodium berghei, NK65, route oral; summary of the method: as §2
# Plasmodium berghei [20] = assay: Antiplasmodial activity against Plasmodium berghei NK65 infected in Swiss Webster mice (Mus musculus) at 5 mg/kg, po; format: functional
# Plasmodium berghei [21] = assay: Antiplasmodial activity against Plasmodium berghei NK65 infected in Swiss Webster mice (Mus musculus) assessed as average parasitaemia at 50 mg/kg, perorally administered 1 day after infection measured after 7 days post infection; format: functional; details: route oral; summary of the method: as §3
# Plasmodium berghei [22] = assay: Antiplasmodial activity against Plasmodium berghei NK65 infected in Swiss Webster mice (Mus musculus) assessed as average parasitaemia at 50 mg/kg, perorally administered 1 day after infection measured after 28 days post infection; format: functional; details: route oral; summary of the method: as §3
# Plasmodium berghei [23] = assay: Antiplasmodial activity against Plasmodium berghei NK65 infected in Swiss Webster mice (Mus musculus) assessed as average parasitaemia at 50 mg/kg, perorally administered 1 day after infection measured after 10 days post infection; format: functional; details: route oral
# Plasmodium berghei [24] = assay: Antiplasmodial activity against Plasmodium berghei NK65 infected in Swiss Webster mice (Mus musculus) assessed as average parasitaemia at 3.3 mg/kg, perorally administered 1 day after infection for 3 days measured after 21 days post infection; format: functional; details: route oral
# Summary of the method: (§4)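 Male Swiss Webster mice (18-20 g, ≥5/group) inoculated i.p. with 2×10^7 P. berghei NK-65 parasitized RBC; oral dosing (100 μl, SSV or dilute HCl vehicle) once daily for 3 days from day 1; Giemsa-stained tail blood smears days 5–28; inhibition is % decrease versus untreated controls on day 5.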
# Plasmodium berghei [25] = assay: Antiplasmodial activity against Plasmodium berghei NK65 infected in Swiss Webster mice (Mus musculus) assessed as average parasitaemia at 3.3 mg/kg, perorally administered 1 day after infection for 3 days measured after 28 days post infection; format: functional; details: route oral; summary of the method: as §4
structure (smiles),measurement,setting,value
O[C@]12C=C(c3nccc4c3[nH]c3ccccc34)[C@@H]3CCN(CCCC/C=C\CC1)C[C@@]31C[C@@H]3/C=C\CCCCN3[C@H]12 [MANZAMINE A],Activity,HeLa [1],13%
same,Activity,HeLa [2],13.6%
same,Ratio IC50,[3],44
same,inhibition in vivo at 1.1 mg/kg,Plasmodium berghei [4],11.5%
same,inhibition in vivo at 10 mg/kg,Plasmodium berghei [5],75%
same,inhibition in vivo at 200 mg/kg,Plasmodium berghei [6],0%
same,inhibition in vivo at 50 mg/kg,Plasmodium berghei [7],1%
same,inhibition in vivo at 100 mg/kg,Plasmodium berghei [8],100%
same,inhibition in vivo at 10 mg/kg,Plasmodium berghei [9],100%
same,inhibition in vivo at 5 mg/kg,Plasmodium berghei [10],4.5%
same,Activity,Mus musculus [11],Non-toxic
same,inhibition in vivo at 3.3 mg/kg,Plasmodium berghei [12],100%
same,inhibition in vivo at 10 mg/kg,Plasmodium berghei [13],> 30%
same,Activity,Mus musculus [14],Non-toxic
same,inhibition in vivo at 50 mg/kg,Plasmodium berghei [15],5.2%
same,Activity,Plasmodium berghei [16],24.3 days
same,inhibition in vivo at 200 mg/kg,Plasmodium berghei [17],0%
same,IC50,Vero,0.2 µg/mL
same,inhibition in vivo at 1.1 mg/kg,Plasmodium berghei [18],50%
same,inhibition in vivo at 200 mg/kg,Plasmodium berghei [19],100%
same,inhibition in vivo at 5 mg/kg,Plasmodium berghei [20],> 30%
same,inhibition in vivo at 50 mg/kg,Plasmodium berghei [21],0%
same,inhibition in vivo at 50 mg/kg,Plasmodium berghei [22],6.25%
same,inhibition in vivo at 50 mg/kg,Plasmodium berghei [23],0%
same,inhibition in vivo at 3.3 mg/kg,Plasmodium berghei [24],21.6%
same,inhibition in vivo at 3.3 mg/kg,Plasmodium berghei [25],53.9%
